High-throughput results deposited in PubChem BioAssay by Sanford-Burnham Center for Chemical Genomics.
STEP inh – STEP phosphatase inhibitors, primary screen, biochemical, fluorescence intensity, uHTS; inhibition, % at 20 µM; Tyrosine-protein phosphatase non-receptor type 5 (Homo sapiens), P54829; actives 0.25% (n = 360,000); recombinant STEP, OMFP fluorogenic substrate; AID 588621, 2011;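 active = inhibition at 20 µM, scaled per plate between control wells, above about 37%, limit read from the data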;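 also: 0% = DMSO with enzyme and substrate and 100% = substrate only without enzyme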
Target sequence (P54829 whole entry, looked up): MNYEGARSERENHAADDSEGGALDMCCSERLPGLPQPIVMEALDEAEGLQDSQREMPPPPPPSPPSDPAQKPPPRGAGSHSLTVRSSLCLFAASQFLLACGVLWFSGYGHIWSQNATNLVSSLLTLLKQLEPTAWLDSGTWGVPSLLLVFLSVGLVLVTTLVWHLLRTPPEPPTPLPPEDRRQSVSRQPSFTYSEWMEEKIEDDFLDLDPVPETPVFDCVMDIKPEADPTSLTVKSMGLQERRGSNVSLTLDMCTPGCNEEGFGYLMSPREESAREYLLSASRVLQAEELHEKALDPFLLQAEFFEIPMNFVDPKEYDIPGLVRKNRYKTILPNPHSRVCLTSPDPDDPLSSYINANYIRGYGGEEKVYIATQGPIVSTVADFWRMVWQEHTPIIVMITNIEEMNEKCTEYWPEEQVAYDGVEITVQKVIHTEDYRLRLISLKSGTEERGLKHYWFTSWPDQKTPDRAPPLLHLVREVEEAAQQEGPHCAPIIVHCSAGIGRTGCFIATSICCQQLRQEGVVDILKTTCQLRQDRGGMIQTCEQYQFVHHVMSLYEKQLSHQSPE
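Test system: STEP tyrosine phosphatase / Reagent: OMFP at 25 µM / Doses: 20 µM, 1% DMSO / Read-out: percent inhibition scaled to no-enzyme and uninhibited-enzyme controls, plate-pattern corrected / Detection: FITC-channel fluorescence of OMFP product / Medium: Bis-Tris buffer pH 6.0, 2.5 mM DTT, 0.005% Tween 20 / Schedule: 20 min at room temperature, dark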
LMPTP inh – LMPTP phosphatase inhibitors, primary screen, biochemical, fluorescence intensity, uHTS | AID 651560, 2012 | Low molecular weight phosphotyrosine protein phosphatase (Homo sapiens), P24666 | recombinant LMPTP-A, OMFP fluorogenic substrate | inhibition, % at 20 µM | actives 0.22% (n = 360,000);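 active = compounds that cut the enzyme signal by at least half of the control window in the single-dose screen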;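 also: plate controls were DMSO wells with enzyme plus substrate for no effect and substrate without enzyme for full effect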
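Test system – LMPTP-A enzyme · Amount – LMPTP-A at 0.625 nM final in the reaction · Buffer or medium – Bis-Tris pH 6.0, DTT, detergent · Reagent – OMFP 400 µM · Doses – single 20 µM dose · Schedule – reaction 50 min, room temperature, dark · Detection – fluorescence intensity of OMFP turnover product · Evaluation – percent inhibition versus substrate-only and uninhibited controls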
Scp-1 inhibitor – Scp-1 phosphatase inhibitors, primary screen, biochemical, colorimetric, uHTS. actives 0.88% (n = 340,000). AID 493091, 2011. Carboxy-terminal domain RNA polymerase II polypeptide A small phosphatase 1 (Homo …. inhibition, % at 20 µM. Recombinant Scp1, phosphopeptide, malachite green phosphate absorbance;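 active = inhibition above about 50% at 20 µM, limit read from the data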;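 also: plate controls were DMSO wells with enzyme for no effect and wells lacking enzyme for full effect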
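System: truncated SCP-1 phosphatase (76-261aa); medium: Tris acetate buffer pH 5.5 with MgCl2 and Tween-20; incubation: 45 min room-temperature reaction, 5 min colour, 30 min stabiliser; compound: single 20 µM dose, 1% DMSO; reagent: Phosphorylated 17-residue peptide substrate; read-out: % inhibition at 20 µM; technique: colorimetric free-phosphate detection, absorbance 630 nm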
DNMT1 block – human DNMT1 methyltransferase inhibitors, primary screen, biochemical, molecular beacon, fluorescence, HinP1I cleavage, uHTS. DNA (cytosine-5)-methyltransferase 1 (Homo sapiens), P26358. inhibition (reported as % activation of signal), % at 10 µM. actives 0.83% (n = 360,000). AID 588458, 2011; in the data active = inhibition above about 50%
SUMO1 PPI mod – modulators of SUMO1 protein-protein interactions, primary screen, biochemical, uHTS | Small ubiquitin-related modifier 1 (Homo sapiens), P63165 | SUMO1 binding to a labelled peptide, TR-FRET, 1 h | inhibition, % at 20 µM | actives 0.33% (n = 360,000) | AID 602429, 2012; in the data active = inhibition above about 37%
Target sequence (P63165 whole entry, looked up): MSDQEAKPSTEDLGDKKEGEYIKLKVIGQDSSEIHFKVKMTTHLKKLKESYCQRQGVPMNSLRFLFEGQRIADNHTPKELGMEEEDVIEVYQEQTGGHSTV
Scp1 confirm – Scp-1 phosphatase inhibitors, retest, confirmation, biochemical, colorimetric, single concentration; shares compounds with Scp-1 inhibitor; actives 61% (n = 2,500); inhibition, % at 20 µM; recombinant SCP-1 catalytic domain, phosphate release, malachite green absorbance; AID 540281, 2011;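 also: plate controls were DMSO with enzyme for no effect and buffer wells lacking enzyme for full effect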
MG interference – colorimetric readout interference by compounds, confirmation, artefact control for Scp-1 inhibitor project, biochemical, single concentration. shares compounds with Scp-1 inhibitor. Colorimetric interference counterscreen, malachite green absorbance 630 nm. apparent inhibition (interference), % at 20 µM. 2,500 tested, under 10 active. AID 540313, 2011;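 also: compounds added after enzyme reaction finished so only phosphate colour detection is probed; plate controls were DMSO wells with completed Scp-1 reaction for no effect and substrate wells lacking enzyme for full effect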
Scp1 DSF – Scp-1 binding by thermal shift, confirmation, orthogonal assay for Scp-1 inhibitor project, biophysical, differential scanning fluorimetry | shares compounds with Scp-1 inhibitor | thermal shift relative to vanadate control, % at 40 µM | actives 25% (n = 1,500) | Recombinant SCP1, Sypro Orange thermal shift Tm;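 active = substances whose mean melting-temperature shift, as a percentage of the reference inhibitor's shift, reaches about 5.3%, limit read from the data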;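 also: 0% = Tm of DMSO wells and 100% = Tm with sodium orthovanadate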
DNMT1 confirm – DNMT1 methyltransferase inhibitor retest, confirmation, biochemical, molecular beacon, fluorescence, single concentration | shares compounds with DNMT1 block | DNMT1 molecular beacon HinP1I cleavage | inhibition, % at 10 µM | actives 8% (n = 2,300);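 active = average inhibition of at least 30% in the single-concentration confirmation test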
Beacon interf – shows spectral interference in the DNMT1 beacon assay; shares compounds with DNMT1 block; DNMT1 molecular beacon spectral interference counterscreen, fluorescence 485/520; activation (fluorescence interference), % at 10 µM; actives 1% (n = 2,300);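 active = activation of at least 30% at 10 µM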;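 also: DNMT1 catalytic domain with a HinP1I cleavage step and a FAM/dabcyl DNA beacon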
STEP inh conf – STEP phosphatase inhibitor hit confirmation, biochemical, fluorescence intensity, single concentration | actives 32% (n = 520) | recombinant STEP, OMFP fluorogenic substrate | inhibition, % at 20 µM | shares compounds with STEP inh | AID 623866, 2012; call rule not given here;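 also: 0% = enzyme with substrate plus DMSO and 100% = substrate without enzyme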
An asterisk follows results filed as active; . = not tested or not shown. Only some compounds are listed: those with a hit (about 1.7% of all), similar ones and a draw of the others.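 The calls were made as follows, unless noted: active = inhibition of at least 30% at 20 µM; inactive = the rest.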

SMILES	STEP inh	LMPTP inh	Scp-1 inhibitor	DNMT1 block	SUMO1 PPI mod	Scp1 confirm	MG interference	Scp1 DSF	STEP inh conf	others
O=C(Nc1cccc(NC(=O)c2ccccc2Cl)c1)c1ccco1	1	0	-10	1	3	.	.	.	.
O=c1c(C=Nc2ccc(Cl)cc2)c[nH]n1-c1cccc(Cl)n1	79*	62*	102*	75*	-9	99*	0	-3	2	DNMT1 confirm=2;Beacon interf=-6
O=C(Nc1cccc(-c2nc3ccccc3s2)c1)c1cc(=O)c2ccccc2o1	80*	37	72*	52*	3	43*	-14	-6	5	DNMT1 confirm=1;Beacon interf=1
Cc1ccc(CCNS(=O)(=O)c2cc3c(cc2Cl)NC(=O)CO3)cc1	-3	-1	-12	-7	3	.	.	.	.
Cc1ccccc1OCC(=O)NCCCNC(=O)c1ccco1	1	-1	-5	-1	1	.	.	.	.
CSc1ccc(CCNS(=O)(=O)c2csc(C(N)=O)c2)cc1	0	0	-4	-2	32	5	-2	.	.
COc1ccc(CN2CC(C(=O)NCCCOC(C)C)CC2=O)cc1 (centres undefined)	0	-3	-13	-1	1	-6	-7	.	.
CCCCn1c(N)c(N(CCOC)C(=O)c2cccc(S(=O)(=O)N(C)c3ccc(C)cc3)c2)c(=O)[nH]c1=O	3	0	-2	1	4	.	.	.	.
CC(C)=CCC/C(C)=C/CC/C(C)=C/CC/C(C)=C/CC1=C(C)C(=O)c2ccccc2C1=O	0	0	-1	-4	-9	.	.	.	.
COc1ccc(-c2cnnc(N/N=C/c3ccc(-c4ccc([N+](=O)[O-])cc4)o3)n2)cc1	50*	57*	108*	2	-9	49*	-5	4	5
O=C(N/N=C/c1ccc(OC(=O)c2ccc3c(c2)OCO3)cc1)c1cncc(Br)c1	99*	86*	94*	117*	-3	86*	-13	-26	11	DNMT1 confirm=4;Beacon interf=-9
Cc1c(CCC(=O)O)c(=O)oc2c(C)c(OCc3cc4c(cc3Cl)OCO4)ccc12	94*	77*	59*	2	81*	39*	-21	-36	51*
Cn1c2ccccc2c(=O)c2c(=O)n(-c3ccc(F)cc3)c(-c3cccs3)nc21	44*	47	101*	-2	-21	54*	-13	-4	17
CC(C)N1CCC1(C)C(=O)Nc1ccc(-n2cccc2)cc1 (centres undefined)	-5	0	.	1	-8	.	.	.	.
Cc1cccc(NC(=O)Cn2nnc(-c3ccc(CN4CCCC4)cc3)n2)c1C	-2	1	-2	1	17	.	.	.	.
COc1cccc2cc(C(=O)Nc3cccc(C)n3)c(=O)oc12	56*	-3	102*	74*	-12	60*	-6	-3	-1	DNMT1 confirm=2;Beacon interf=3
CC(O)(c1cccnc1)c1nc(-c2cccc(C#N)c2)cs1 (centres undefined)	1	0	.	3	4	.	.	.	.
O=C(CNS(=O)(=O)c1ccc(Br)cc1Cl)OCC(=O)N1CCCC1=O	-1	-2	3	5	0	-11	-14	.	.
O=C1Nc2ccc3sc4ccccc4c3c2C1=O	96*	77*	93*	24	55*	79*	-9	8.0*	53*
O=C(N/N=C/C(Br)=C/c1ccccc1)c1ccc([N+](=O)[O-])cc1	88*	78*	97*	57*	2	84*	-12	2	6	DNMT1 confirm=5;Beacon interf=0
Cc1c(C)n(C(=O)CSc2nc3ccccc3[nH]2)c2ccccc12	84*	15	98*	100*	1	60*	-8	5.8*	52*	DNMT1 confirm=13;Beacon interf=-2
CN1CCN(C(=O)c2ccc(S(=O)(=O)N(C)c3ccccc3)cc2)CC1	1	0	.	2	-2	.	.	.	.
CCOC(=O)c1ccc(NC(=O)CSc2nc(C)cc(=O)[nH]2)cc1	2	17	71*	88*	7	58*	-19	11*	.	DNMT1 confirm=19;Beacon interf=3
CC(=O)c1cccc(NC(=O)c2cc(S(=O)(=O)N3CCOCC3)cs2)c1	0	-1	-13	0	5	.	.	.	.
CC(=NNC(=S)N1CCCC1)c1ccccn1	9	-1	.	-3	-14	.	.	.	.
CC(C)N(C(=O)[C@H]1CC(CC(=O)NCCc2ccccn2)C(=O)N2CCc3c([nH]c4ccccc34)[C@]12C)C(C)C (some centres undefined)	1	-8	0	5	4	.	.	.	.
O=C(N/N=C/c1ccccc1Cl)c1nc2ccc([N+](=O)[O-])cc2c(=O)[nH]1	54*	40	70*	0	3	32*	-18	7.5*	8
O=C(O)c1ccccc1C(=O)Nc1ccc(Oc2ccccc2)cc1	1	0	-4	-1	-3	.	.	.	.
Cc1ccc(OCC(=O)OC(C)C(=O)NC2CCCCC2C)cc1C (centres undefined)	-2	0	0	2	0	.	.	.	.
